We go through eight molecules from ChEMBL document CHEMBL1129247, “Dihydrobenzofuran analogues of hallucinogens. 3. Models of 4-substituted (2,5-dimethoxyphenyl)alkylamine derivatives with rigidified methoxy groups” (J Med Chem, 1996).

Assay [1] addresses 5-hydroxytryptamine receptor 2A (Rattus norvegicus, UniProt P14842). Nature of the assay: Binding affinity towards rat cortical 5-hydroxytryptamine 2A receptor using [3H]ketanserin as radioligand.
Assay [2] has as its target T1, 5-hydroxytryptamine receptor 1A (Rattus norvegicus, UniProt P19327).
T1 sequence (P19327 whole entry): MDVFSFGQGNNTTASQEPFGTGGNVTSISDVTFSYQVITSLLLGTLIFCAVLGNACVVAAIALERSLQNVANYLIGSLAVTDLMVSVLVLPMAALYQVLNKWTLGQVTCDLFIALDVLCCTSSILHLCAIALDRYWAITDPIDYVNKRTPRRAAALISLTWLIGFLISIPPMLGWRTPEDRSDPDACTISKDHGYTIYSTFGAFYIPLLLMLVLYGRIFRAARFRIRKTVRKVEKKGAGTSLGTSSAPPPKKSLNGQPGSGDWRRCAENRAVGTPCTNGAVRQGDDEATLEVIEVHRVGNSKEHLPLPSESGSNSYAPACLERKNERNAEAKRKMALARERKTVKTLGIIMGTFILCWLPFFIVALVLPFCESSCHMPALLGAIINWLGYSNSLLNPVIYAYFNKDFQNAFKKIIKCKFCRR
Briefly: Binding affinity towards rat hippocampal 5-hydroxytryptamine 1A receptor using [3H]8-OH-DPAT as radioligand. The class given is tissue-based, Hippocampus. In a few lines:
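Hippocampus pooled from male Sprague–Dawley rats (175–199 g), homogenised in sucrose and frozen. Membranes washed and preincubated twice at 37 °C in Tris HCl pH 7.4 with EDTA, ascorbate and pargyline. Assay: 0.75 nM [3H]-8-OH-DPAT, 200–400 μg protein, 15 min at 37 °C, GF/C filtration. Nonspecific binding: 10 μM 5-HT. Run in triplicate; expressed as Ki.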

For assay [3], the species on record is Rattus norvegicus. Briefly: Effective dose for behavioral activity or hallucinogenic potential in drug discrimination studies in LSD(d-lysergic acid N,N-diethylamide) trained rats. The arrangement: unit not given here. The assay is classed as functional. In a few lines:
(§1)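 Male Sprague–Dawley rats (200–220 g) trained in a two-lever, FR50 food task to tell LSD tartrate (0.08 mg/kg ip) from saline. Test drugs were given ip in 0.9% saline 30 min before extinction sessions. The first lever reaching 50 presses was scored; no completion within 5 min counted as disruption.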

Assay [4] deals with T2, 5-hydroxytryptamine receptor 2C (Homo sapiens, UniProt P28335).
T2 sequence (P28335 whole entry): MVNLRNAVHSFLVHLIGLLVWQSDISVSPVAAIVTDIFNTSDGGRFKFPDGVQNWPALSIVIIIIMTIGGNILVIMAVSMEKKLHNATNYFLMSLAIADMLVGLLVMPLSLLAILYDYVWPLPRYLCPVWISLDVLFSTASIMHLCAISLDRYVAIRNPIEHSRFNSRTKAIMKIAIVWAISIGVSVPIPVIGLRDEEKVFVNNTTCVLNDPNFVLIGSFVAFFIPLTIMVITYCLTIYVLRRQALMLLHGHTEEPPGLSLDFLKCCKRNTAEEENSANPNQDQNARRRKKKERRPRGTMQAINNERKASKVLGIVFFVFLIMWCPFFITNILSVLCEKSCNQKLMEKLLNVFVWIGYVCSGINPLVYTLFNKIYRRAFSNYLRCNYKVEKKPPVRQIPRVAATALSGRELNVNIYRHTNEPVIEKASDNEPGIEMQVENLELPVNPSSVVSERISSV
Briefly: Agonistic activity at cloned human 5-hydroxytryptamine 2C receptor using [125I]DOI as radioligand. The assay is classed as functional. In a few lines: (§2)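 AV12 hamster fibroblast membranes stably expressing the human receptor. Final buffer: 10 μM pargyline, 9.75 mM MgCl2, 0.5 mM EDTA, 0.1% Na ascorbate, 50 mM Tris HCl pH 7.4. [125I]DOI was at about 0.07–0.15 nM, with about 40 μg (2A) or 30 μg (2C) protein, for 30 min at 37 °C. Nonspecific binding: 1 μM ketanserin (2A) or 10 μM mianserin (2C). Read by filtration and gamma counting.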

The target in assay [5] is T3, 5-hydroxytryptamine receptor 2A (Homo sapiens, UniProt P28223). Briefly: Agonistic activity at cloned human 5-hydroxytryptamine 2A receptor using [125I]DOI as radioligand. The class given is functional. In a few lines:
as §2

Assay [6] concerns the target T2, 5-hydroxytryptamine receptor 2C. Nature of the assay: Antagonistic activity at cloned human 5-hydroxytryptamine 2C receptor using [3H]mesulergine as radioligand. The class given is functional. In outline: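 AV12 membranes expressing human 5-HT2C. The 0.8 mL assay held 0.74–0.82 nM [3H]mesulergine, varying competitor and Tris HCl, final pH 7.6. Incubated 30 min at 37 °C, then filtered, washed and counted by liquid scintillation. Mianserin defined nonspecific binding.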

Assay [7] concerns the target T3, 5-hydroxytryptamine receptor 2A. Nature of the assay: Antagonistic activity at cloned human 5-hydroxytryptamine 2A receptor using [3H]ketanserin as radioligand. The assay is classed as functional. In a few lines:
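Human 5-HT2A expressed in AV12 cell membranes. The 0.8 mL assay held 50 mM Tris HCl, 100 nM prazosin to block α1 sites, 0.4–0.5 nM [3H]ketanserin and varying competitor, final pH 7.6. Incubated 15 min at 37 °C, then filtered and washed. Mianserin 3 μM defined nonspecific binding. Read by liquid scintillation.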

Assay [8] has as its target T4, 5-hydroxytryptamine receptor 2B (Homo sapiens, UniProt P41595). Briefly: Antagonistic activity at cloned human 5-hydroxytryptamine 2B receptor using [3H]rauwolscine as radioligand. The class given is functional. In outline: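 Human 5-HT2B membranes from stably transformed AV12 cells in Tris HCl pH 7.4. Competition against 2 nM [3H]rauwolscine (final), with 500 nM efaroxan to mask α2 sites, in 50 mM Tris HCl pH 7.4. Incubated 20 min at 37 °C, then filtered. Nonspecific binding with 10 μM 1-naphthylpiperazine.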

For assay [9], the target named is T4, 5-hydroxytryptamine receptor 2B. Briefly: Agonistic activity at cloned human 5-hydroxytryptamine 2B receptor using [3H]-5-HT as radioligand. The class given is functional. In a few lines:
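Membranes from AV12 hamster fibroblasts stably expressing human 5-HT2B, lysed hypotonically in 50 mM Tris HCl pH 7.4. Competition against about 2 nM [3H]-5-HT (free level measured) in 50 mM Tris, 3 mM CaCl2, 10 μM pargyline, 0.1% ascorbic acid, pH 7.4. Drug dilutions spanned 6 log units. About 100-150 μg protein per tube, 15 min at 37 °C, in triplicate. Nonspecific binding with 10 μM 5-HT or 1-NP. Filtration, then scintillation counting.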

The species named for assay [10] is Rattus norvegicus. Briefly: Effective dose in Drug Discrimination studies in LSD(d-lysergic acid N,N-diethylamide) trained rats. No. of animals tested 15. The class given is functional. In a few lines: as §1

Broadly, the Ki is the dissociation constant of the complex between target and ligand, obtained from inhibition or displacement.

Sequence of 5-hydroxytryptamine receptor 2A (Rattus norvegicus, UniProt P14842) (P14842 whole entry): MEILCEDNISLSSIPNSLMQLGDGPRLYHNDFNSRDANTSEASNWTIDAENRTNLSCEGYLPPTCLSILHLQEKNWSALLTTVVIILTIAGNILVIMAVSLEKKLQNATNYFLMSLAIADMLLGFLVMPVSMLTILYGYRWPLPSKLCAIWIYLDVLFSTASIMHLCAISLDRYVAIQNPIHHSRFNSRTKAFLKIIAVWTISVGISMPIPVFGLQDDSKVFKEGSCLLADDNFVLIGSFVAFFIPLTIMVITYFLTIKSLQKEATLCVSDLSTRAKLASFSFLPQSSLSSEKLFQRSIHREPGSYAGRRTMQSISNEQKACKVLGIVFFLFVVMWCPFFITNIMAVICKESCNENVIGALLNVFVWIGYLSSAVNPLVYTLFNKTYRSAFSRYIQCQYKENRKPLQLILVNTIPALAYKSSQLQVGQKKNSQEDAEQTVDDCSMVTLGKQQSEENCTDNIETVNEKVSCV
T4 sequence (P41595 whole entry): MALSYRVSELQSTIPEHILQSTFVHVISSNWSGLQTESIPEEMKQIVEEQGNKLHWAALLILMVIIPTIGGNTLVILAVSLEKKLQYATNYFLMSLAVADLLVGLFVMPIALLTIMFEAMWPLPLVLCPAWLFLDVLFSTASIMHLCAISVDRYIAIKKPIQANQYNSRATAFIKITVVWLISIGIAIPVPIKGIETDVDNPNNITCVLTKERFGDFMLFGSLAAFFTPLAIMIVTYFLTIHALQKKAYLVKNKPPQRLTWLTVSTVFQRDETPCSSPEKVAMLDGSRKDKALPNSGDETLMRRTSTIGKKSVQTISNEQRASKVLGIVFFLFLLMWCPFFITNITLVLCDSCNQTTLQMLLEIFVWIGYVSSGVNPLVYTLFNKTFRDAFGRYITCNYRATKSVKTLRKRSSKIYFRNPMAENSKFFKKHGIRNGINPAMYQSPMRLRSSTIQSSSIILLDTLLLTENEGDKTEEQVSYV
T3 sequence (P28223 whole entry): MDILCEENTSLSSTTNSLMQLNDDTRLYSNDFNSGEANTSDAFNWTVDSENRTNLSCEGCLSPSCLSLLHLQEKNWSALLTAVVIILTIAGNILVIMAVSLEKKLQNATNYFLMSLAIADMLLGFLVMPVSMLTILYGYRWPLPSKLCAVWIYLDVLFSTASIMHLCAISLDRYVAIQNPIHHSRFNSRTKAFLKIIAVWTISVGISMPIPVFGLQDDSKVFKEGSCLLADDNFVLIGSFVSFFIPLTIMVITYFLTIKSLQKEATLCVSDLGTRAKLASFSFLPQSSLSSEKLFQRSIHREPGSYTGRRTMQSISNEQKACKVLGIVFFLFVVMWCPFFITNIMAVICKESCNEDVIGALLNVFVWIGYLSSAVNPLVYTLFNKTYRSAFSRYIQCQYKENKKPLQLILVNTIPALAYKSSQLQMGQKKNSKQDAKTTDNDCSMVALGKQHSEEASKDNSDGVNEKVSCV

For the molecule `NCCc1c2c(cc3c1OCC3)OCC2`, the Ki was determined as 2300 nM in assay [1] and 5.2 nM in assay [2]. This molecule also yielded an ED50 in the assay listed under Rattus norvegicus [3] of 1430.

For `CC(N)Cc1c2c(c(Br)c3c1OCC3)OCC2` (stereo unspecified), the Ki in [4] came to 0.3 nM; in [1] it was 18 nM; in assay [2], 4.3 nM; in assay [5], 0.48 nM; in assay [6] it was 2.28 nM; in assay [7], 10.7 nM. Also, the Ki in assay [8] turned out to be 1.15 nM; in [9], 1.6 nM. The ED50 in the assay listed under Rattus norvegicus [3] stood at 61.

Regarding `NCCc1c2c(c(Br)c3c1OCC3)OCC2`, the Ki in [1] worked out at 34 nM; in assay [2], 0.8 nM.

With `Cc1c2c(c(CC(C)N)c3c1OCC3)OCC2` (stereo unspecified), the ED50 in the assay filed under Rattus norvegicus [3] turned out to be 780.

Take `COc1cc(Br)c2c(c1CC(C)N)CCO2` (stereo unspecified): the ED50 in the assay filed under Rattus norvegicus [3] turned out to be 570.

As for `CC(N)Cc1c2c(cc3c1OCC3)OCC2` (stereo unspecified), the Ki in [1] amounted to 2010 nM; in [2], 29 nM. In the assay filed under Rattus norvegicus [3], this molecule came in with an ED50 of 64000.

In turn, `COc1cc(CC(C)N)c(OC)cc1Br` (stereo unspecified) [BROLAMFETAMINE] yielded a Ki in assay [2] of 6.1 nM.

In the assay filed under Rattus norvegicus [10], `CCN(CC)C(=O)[C@@H]1C=C2c3cccc4[nH]cc(c34)C[C@H]2N(C)C1` [LYSERGIDE] came in with an ED50 of 40 µmol/kg.
